Data taken from ChEMBL document CHEMBL1145787, “Synthesis and structure-activity relationship of N-substituted 4-arylsulfonylpiperidine-4-hydroxamic acids as novel, orally active matrix metalloproteinase inhibitors for the treatment of osteoarthritis” (J Med Chem, 2003).
One block for each molecule: values may come before it.

How the values were obtained:
[1] = biological target: T1, Interstitial collagenase (Homo sapiens) (UniProt P03956); experiment: Inhibition of Matrix metalloprotease-1 at 10 uM
T1 sequence (whole entry): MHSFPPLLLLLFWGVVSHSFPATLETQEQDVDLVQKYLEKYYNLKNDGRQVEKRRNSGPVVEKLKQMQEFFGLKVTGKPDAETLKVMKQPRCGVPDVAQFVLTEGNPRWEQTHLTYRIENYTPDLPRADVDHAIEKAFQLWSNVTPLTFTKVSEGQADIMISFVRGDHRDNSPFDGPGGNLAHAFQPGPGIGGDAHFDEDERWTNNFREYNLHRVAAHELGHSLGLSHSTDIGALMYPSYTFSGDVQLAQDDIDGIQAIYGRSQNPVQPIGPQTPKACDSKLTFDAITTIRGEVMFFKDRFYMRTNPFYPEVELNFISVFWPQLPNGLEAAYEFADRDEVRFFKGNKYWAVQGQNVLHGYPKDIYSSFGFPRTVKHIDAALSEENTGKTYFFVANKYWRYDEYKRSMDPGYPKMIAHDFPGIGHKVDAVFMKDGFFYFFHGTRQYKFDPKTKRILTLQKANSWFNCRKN
Procedure, shortened: (§1)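 Dose–response curves were not generated when inhibition was below 60% at 10 μM.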

[2] = In vivo inhibitory activity against Matrix metalloprotease enzyme by dialysis implant assay, value is relative to activity of CGS-27023 (35+/-4) at 25 mg/kg. po; format: functional
[3] = biological target: Matrix metalloproteinase-9 (Homo sapiens, UniProt P14780); experiment: In vitro inhibitory activity against matrix metalloprotease-9.
Sequence of Matrix metalloproteinase-9 (P14780 whole entry, the tested form may be a part): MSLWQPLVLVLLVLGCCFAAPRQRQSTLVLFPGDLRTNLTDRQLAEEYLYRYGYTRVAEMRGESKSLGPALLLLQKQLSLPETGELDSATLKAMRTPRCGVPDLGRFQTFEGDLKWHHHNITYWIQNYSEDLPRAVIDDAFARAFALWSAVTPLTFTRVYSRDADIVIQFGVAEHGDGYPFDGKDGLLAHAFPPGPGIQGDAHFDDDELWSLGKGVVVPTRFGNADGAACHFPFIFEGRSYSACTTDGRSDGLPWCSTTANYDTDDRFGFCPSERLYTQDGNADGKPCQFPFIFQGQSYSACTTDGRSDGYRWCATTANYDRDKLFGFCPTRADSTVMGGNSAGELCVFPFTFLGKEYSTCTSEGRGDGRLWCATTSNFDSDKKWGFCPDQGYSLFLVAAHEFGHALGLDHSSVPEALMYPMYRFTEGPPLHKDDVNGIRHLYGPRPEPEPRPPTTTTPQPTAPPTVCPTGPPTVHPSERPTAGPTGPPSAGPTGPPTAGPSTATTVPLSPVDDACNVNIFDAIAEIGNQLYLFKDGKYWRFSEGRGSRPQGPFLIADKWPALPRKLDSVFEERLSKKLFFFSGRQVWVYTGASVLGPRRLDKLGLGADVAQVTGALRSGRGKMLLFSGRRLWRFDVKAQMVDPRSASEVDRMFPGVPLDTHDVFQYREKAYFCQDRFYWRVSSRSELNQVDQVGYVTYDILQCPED

[4] = biological target: T2, Disintegrin and metalloproteinase domain-containing protein 17 (Homo sapiens, UniProt P78536); experiment: In vitro inhibitory activity against tumor necrosis factor alpha converting enzyme (TACE).
T2 sequence (P78536 whole entry, the tested form may be a part): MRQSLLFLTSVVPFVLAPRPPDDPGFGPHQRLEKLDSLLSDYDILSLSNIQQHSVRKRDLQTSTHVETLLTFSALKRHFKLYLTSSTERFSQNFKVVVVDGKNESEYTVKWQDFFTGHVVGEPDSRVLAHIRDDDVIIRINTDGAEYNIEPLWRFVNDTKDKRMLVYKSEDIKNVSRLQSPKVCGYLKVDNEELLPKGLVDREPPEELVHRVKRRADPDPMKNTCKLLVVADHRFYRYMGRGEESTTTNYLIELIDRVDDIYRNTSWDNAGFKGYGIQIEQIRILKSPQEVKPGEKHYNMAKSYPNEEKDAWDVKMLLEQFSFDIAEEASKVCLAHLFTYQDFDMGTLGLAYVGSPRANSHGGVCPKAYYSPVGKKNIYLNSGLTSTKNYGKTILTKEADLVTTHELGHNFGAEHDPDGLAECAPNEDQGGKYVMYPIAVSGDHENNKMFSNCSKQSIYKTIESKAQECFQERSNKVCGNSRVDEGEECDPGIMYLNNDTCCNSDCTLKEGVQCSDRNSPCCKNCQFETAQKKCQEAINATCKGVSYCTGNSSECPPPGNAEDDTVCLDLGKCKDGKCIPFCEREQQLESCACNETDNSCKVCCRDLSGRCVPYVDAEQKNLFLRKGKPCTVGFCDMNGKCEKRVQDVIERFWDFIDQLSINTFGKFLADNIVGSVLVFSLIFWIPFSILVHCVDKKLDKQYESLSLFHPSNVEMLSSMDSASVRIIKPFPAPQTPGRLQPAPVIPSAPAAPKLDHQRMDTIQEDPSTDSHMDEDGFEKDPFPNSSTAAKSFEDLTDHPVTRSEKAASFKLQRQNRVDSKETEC

Interstitial collagenase = biological target: T3, Interstitial collagenase (Homo sapiens, UniProt P03956); experiment: In vitro inhibitory activity against matrix metalloprotease-1
T3 sequence (P03956 whole entry): T1 sequence (whole entry)

[5] = In vivo inhibitory activity against Matrix metalloprotease enzyme by dialysis implant assay, value is relative to activity of CGS-27023 (68+/-5) at 25 mg/kg. po; format: functional
[6] = biological target: T2, Disintegrin and metalloproteinase domain-containing protein 17; experiment: Inhibition of Tumor necrosis factor alpha converting enzyme (TACE) at 10 uM; procedure, shortened: as §1
Collagenase 3 = Collagenase 3 (Homo sapiens, UniProt P45452)
[7] = In vivo inhibitory activity against Matrix metalloprotease enzyme by dialysis implant assay, value is relative to activity of CGS-27023 (73+/-3) at 25 mg/kg. po; format: functional
[8] = In vivo inhibition of Matrix metalloprotease enzyme by Sponge-wrapped cartilage assay, value is relative to activity of RS-130830 (39+/-2) at 10 mg/kg. po. bid; format: functional
[9] = In vivo inhibitory activity against Matrix metalloprotease enzyme by dialysis implant assay, value is relative to activity of CGS-27023 (69+/-2) at 25 mg/kg. po; format: functional
[10] = In vivo inhibition of Matrix metalloprotease enzyme by Sponge-wrapped cartilage assay, value is relative to activity of CGS-27023 (27+/-2) at 25 mg/kg. po. bid; format: functional
[11] = In vivo inhibitory activity against Matrix metalloprotease enzyme by dialysis implant assay, value is relative to activity of CGS-27023 (58+/-2) at 25 mg/kg. po; format: functional
[12] = In vivo inhibition of Matrix metalloprotease enzyme by Sponge-wrapped cartilage assay, value is relative to activity of CGS-27023 (37+/-5) at 25 mg/kg. po. bid; format: functional
[13] = In vivo inhibitory activity against Matrix metalloprotease enzyme by dialysis implant assay, value is relative to activity of CGS-27023 (38+/-3) at 25 mg/kg. po; format: functional
[14] = In vivo inhibitory activity against Matrix metalloprotease enzyme by dialysis implant assay, value is relative to activity of CGS-27023 (65+/-4) at 25 mg/kg. po; format: functional
[15] = In vivo inhibitory activity against Matrix metalloprotease enzyme by dialysis implant assay, value is relative to activity of CGS-27023 (74+/-2) at 25 mg/kg. po; format: functional
[16] = In vivo inhibition of Matrix metalloprotease enzyme by Sponge-wrapped cartilage assay, value is relative to activity of RS-130830 (43+/-3) at 25 mg/kg. po. bid; format: functional
[17] = In vivo inhibitory activity against Matrix metalloprotease enzyme by dialysis implant assay, value is relative to activity of CGS-27023 (76+/-2) at 25 mg/kg. po; format: functional
[18] = In vivo inhibition of Matrix metalloprotease enzyme by Sponge-wrapped cartilage assay, value is relative to activity of CGS-27023 (25+/-4) at 25 mg/kg. po. bid; format: functional
[19] = In vivo inhibitory activity against Matrix metalloprotease enzyme by dialysis implant assay, value is relative to activity of CGS-27023 (54+/-2) at 25 mg/kg. po; format: functional
[20] = In vivo inhibition of Matrix metalloprotease enzyme by Sponge-wrapped cartilage assay, value is relative to activity of CGS-27023 (39+/-3) at 25 mg/kg. po. bid; format: functional
[21] = In vivo inhibitory activity against Matrix metalloprotease enzyme by dialysis implant assay, value is relative to activity of CGS-27023 (51+/-2) at 25 mg/kg. po; format: functional

SMILES: COc1ccc(S(=O)(=O)C2(C(=O)NO)CCN(C(C)C)CC2)cc1
inhibition in vivo at 25 mg/kg [5]: 49%
inhibition [6]: 18%

SMILES: CCCCN1CCC(C(=O)NO)(S(=O)(=O)c2ccc(Oc3ccc(Cl)cc3)cc2)CC1
IC50 (Collagenase 3): 1 nM
inhibition in vivo at 25 mg/kg [7]: 93%
inhibition in vivo at 10 mg/kg [8]: 69%
IC50 [3]: 1 nM
IC50 [4]: 301 nM
IC50 (Interstitial collagenase): 1070 nM

SMILES: COc1ccc(S(=O)(=O)C2(C(=O)NO)CCN(C)CC2)cc1
inhibition in vivo at 25 mg/kg [11]: 36%
inhibition [6]: 20%

SMILES: CCN1CCC(C(=O)NO)(S(=O)(=O)c2ccc(OC)cc2)CC1
inhibition [6]: 25%
inhibition in vivo at 25 mg/kg [13]: 17%

SMILES: CCCCOc1ccc(S(=O)(=O)C2(C(=O)NO)CCN(Cc3cccc(OCCN4CCOCC4)c3)CC2)cc1
inhibition in vivo at 25 mg/kg [14]: 27%

SMILES: CCCCOc1ccc(S(=O)(=O)C2(C(=O)NO)CCN(CCCC)CC2)cc1
inhibition in vivo at 25 mg/kg [15]: 86%
IC50 (Collagenase 3): 2 nM
inhibition [1]: 50%
inhibition in vivo at 25 mg/kg [16]: 46%

Continued, in another order:

inhibition [1]: 48%
IC50 [3]: 3 nM
IC50 (Interstitial collagenase): 40 nM
SMILES: O=C(NO)C1(S(=O)(=O)c2ccc(OCc3ccccc3)cc2)CCN(Cc2ccccc2)CC1
inhibition in vivo at 25 mg/kg [2]: 17%
IC50 [4]: 416 nM

IC50 [3]: 5 nM
SMILES: CCCCOc1ccc(S(=O)(=O)C2(C(=O)NO)CCN(CCCOc3ccccc3)CC2)cc1
inhibition in vivo at 25 mg/kg [9]: 67%
inhibition in vivo at 25 mg/kg [10]: 17%

IC50 (Collagenase 3): 2 nM
SMILES: COc1ccc(CN2CCC(C(=O)NO)(S(=O)(=O)c3ccc(OC)cc3)CC2)cc1
inhibition in vivo at 25 mg/kg [9]: 75%
inhibition in vivo at 25 mg/kg [12]: 45%

IC50 (Collagenase 3): 2 nM
IC50 [3]: 17 nM
SMILES: COc1ccc(S(=O)(=O)C2(C(=O)NO)CCN(Cc3ccc(C)cc3)CC2)cc1
inhibition in vivo at 25 mg/kg [17]: 89%

IC50 (Collagenase 3): 1 nM
IC50 [3]: 3 nM
SMILES: CCCCOc1ccc(S(=O)(=O)C2(C(=O)NO)CCN(Cc3ccc(OC)cc3)CC2)cc1
inhibition in vivo at 25 mg/kg [18]: 17%
inhibition in vivo at 25 mg/kg [19]: 69%

IC50 (Collagenase 3): 1 nM
IC50 [3]: 4 nM
SMILES: CCCCOc1ccc(S(=O)(=O)C2(C(=O)NO)CCN(Cc3ccccc3)CC2)cc1
inhibition in vivo at 25 mg/kg [20]: 53%
inhibition in vivo at 25 mg/kg [21]: 80%
